{"source": "paper PMC3334839", "about": "(The Journal of Neuroscience, 2012)", "key": {"[1]": {"target": "T1, human α1 GlyR (Homo sapiens, UniProt P23415)", "T1 sequence (P23415 29-457)": "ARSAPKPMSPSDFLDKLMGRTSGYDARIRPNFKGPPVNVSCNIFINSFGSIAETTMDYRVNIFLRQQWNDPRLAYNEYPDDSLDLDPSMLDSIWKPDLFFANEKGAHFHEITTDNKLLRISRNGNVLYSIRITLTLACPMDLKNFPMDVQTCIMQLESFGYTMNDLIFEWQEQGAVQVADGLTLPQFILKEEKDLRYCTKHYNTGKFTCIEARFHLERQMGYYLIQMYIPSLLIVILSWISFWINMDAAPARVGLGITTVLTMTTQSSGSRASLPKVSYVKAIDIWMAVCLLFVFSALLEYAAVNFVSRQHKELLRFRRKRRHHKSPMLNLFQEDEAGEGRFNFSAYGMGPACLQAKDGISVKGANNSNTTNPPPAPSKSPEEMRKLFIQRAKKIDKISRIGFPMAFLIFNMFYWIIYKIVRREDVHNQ", "assay": "cell-based", "format": "cell-based", "conditions": "for average percent potentiation of IGly: concentration-response (Fig. 1E)"}, "[2]": {"target": "α1β1 GlyRs (Homo sapiens, UniProt P23415)", "sequence (P48167 23-497 partner, one chain of several)": "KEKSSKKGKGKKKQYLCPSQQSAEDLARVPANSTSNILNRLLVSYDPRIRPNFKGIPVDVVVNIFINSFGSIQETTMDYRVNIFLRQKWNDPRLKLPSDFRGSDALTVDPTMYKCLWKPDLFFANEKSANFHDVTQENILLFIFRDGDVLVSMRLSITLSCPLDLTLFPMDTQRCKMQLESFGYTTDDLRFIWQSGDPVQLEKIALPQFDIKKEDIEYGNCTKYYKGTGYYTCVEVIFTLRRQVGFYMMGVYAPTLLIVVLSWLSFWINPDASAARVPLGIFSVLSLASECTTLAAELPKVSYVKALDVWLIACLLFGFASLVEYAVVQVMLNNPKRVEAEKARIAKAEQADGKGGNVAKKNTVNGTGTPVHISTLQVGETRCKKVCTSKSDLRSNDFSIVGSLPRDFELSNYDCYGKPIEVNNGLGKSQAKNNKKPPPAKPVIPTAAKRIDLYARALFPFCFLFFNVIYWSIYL", "format": "cell-based"}, "[3]": {"target": "T2, rat α2 GlyR (Rattus norvegicus, UniProt P22771)", "T2 sequence (P22771 28-452)": "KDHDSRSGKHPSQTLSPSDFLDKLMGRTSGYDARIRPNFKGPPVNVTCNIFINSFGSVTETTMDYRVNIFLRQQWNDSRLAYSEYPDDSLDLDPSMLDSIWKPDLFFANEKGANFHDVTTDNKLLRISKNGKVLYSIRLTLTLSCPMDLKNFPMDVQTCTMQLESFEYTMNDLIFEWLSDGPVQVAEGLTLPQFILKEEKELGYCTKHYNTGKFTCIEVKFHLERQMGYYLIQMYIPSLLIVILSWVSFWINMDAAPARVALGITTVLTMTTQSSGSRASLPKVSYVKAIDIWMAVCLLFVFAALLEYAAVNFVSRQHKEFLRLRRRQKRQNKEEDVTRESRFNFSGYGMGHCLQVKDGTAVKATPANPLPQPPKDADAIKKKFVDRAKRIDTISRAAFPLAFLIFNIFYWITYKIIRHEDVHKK", "assay": "Whole-cell patch-clamp of IGly in HEK-293 cells expressing α2 GlyRs", "format": "cell-based", "conditions": "10 μM AEA, 5 min sustained, EC2 Gly (20 μM), wild-type α2"}, "[4]": {"target": "T3, A303S mutant rat α2 GlyR (Rattus norvegicus, UniProt P22771, A330S)", "T3 sequence (P22771 28-452 A330S)": "T2 sequence (P22771 28-452) with A303S", "assay": "Whole-cell patch-clamp of IGly in HEK-293 cells expressing A303S mutant α2 GlyRs", "format": "cell-based", "conditions": "10 μM AEA, 5 min sustained, EC2 Gly (20 μM)"}, "[5]": {"target": "T4, human 5-HT3A receptor (Homo sapiens, UniProt P46098)", "T4 sequence (P46098 24-478)": "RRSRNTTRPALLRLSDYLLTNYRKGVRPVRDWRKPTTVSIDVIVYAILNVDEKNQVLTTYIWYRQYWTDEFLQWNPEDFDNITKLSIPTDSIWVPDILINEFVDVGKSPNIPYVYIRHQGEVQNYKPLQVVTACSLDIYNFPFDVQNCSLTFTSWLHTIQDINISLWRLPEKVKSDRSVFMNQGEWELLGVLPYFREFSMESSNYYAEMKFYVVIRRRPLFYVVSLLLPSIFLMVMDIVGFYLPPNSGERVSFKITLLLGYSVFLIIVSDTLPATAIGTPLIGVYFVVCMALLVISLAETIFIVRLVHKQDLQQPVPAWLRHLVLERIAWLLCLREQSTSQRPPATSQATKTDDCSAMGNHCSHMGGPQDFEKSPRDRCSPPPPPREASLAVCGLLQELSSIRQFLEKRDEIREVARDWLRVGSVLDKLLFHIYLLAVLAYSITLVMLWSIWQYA", "format": "cell-based", "in_short": "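Human 5-HT3A receptors (wild-type or point mutant made by site-directed mutagenesis) transfected into HEK-293 cells. Cells recorded 2 d later, trypsin/EDTA-treated 2 h before, lifted, superfused with HEPES-buffered saline (pH 7.4). Whole-cell, CsCl pipette, −60 mV, 20–22°C. 5-HT 30 μM pulses before, during and after continuous 5 min test compound (0.1 μM) incubation; 5–7 cells, mean ± SE.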"}, "[6]": {"target": "CB1 receptors", "conditions": "read-out: binding affinity (Ki) for CB1 receptors; ref Pertwee, 2000; cited from earlier work"}, "[7]": {"target": "CB2 receptors", "conditions": "read-out: binding affinity (Ki) for CB2 receptors; ref Pertwee, 2000; cited from earlier work"}}, "note": "Residue numbers refer to the chain shown, from its start.", "data": [{"smiles": "CCCCC/C=C\\C/C=C\\C/C=C\\C/C=C\\CCCC(=O)NCCO", "note": "[AEA, anandamide]", "values": [{"measurement": "EC50", "setting": "[1]", "result": "4.2 ± 1.95", "unit": "µM"}, {"measurement": "time to maximal potentiation of IGly", "setting": "[1]; 1 μM AEA sustained application, α1 homomeric", "result": 5, "unit": "min"}, {"measurement": "average percentage potentiation of IGly", "setting": "[1]; 1 μM AEA, 5 min sustained application, EC2 Gly, α1 (Fig. 1C)", "result": "97 ± 16", "unit": "%"}, {"measurement": "percentage potentiation of IGly, initial value", "setting": "[1]; 1 μM AEA, after 1 min of AEA exposure, HEK-293 cells", "result": "3 ± 1", "unit": "%"}, {"measurement": "average percent potentiation of IGly", "setting": "[1]; 1 μM AEA, EC2 Gly", "result": "91 ± 9", "unit": "%"}, {"measurement": "average percent potentiation of IGly", "setting": "[1]; 3 μM AEA, EC2 Gly", "result": "311 ± 86", "unit": "%"}, {"measurement": "AEA-induced potentiation of IGly, simultaneous application", "setting": "[1]; 10 μM AEA simultaneously applied only with Gly, wild-type α1", "result": "108 ± 15", "unit": "%"}, {"measurement": "average percentage potentiation of IGly", "setting": "[1]; 10 μM AEA, Gly 30 μM", "result": "102 ± 49", "unit": "%"}, {"measurement": "average percentage potentiation of IGly", "setting": "[1]; 10 μM AEA, Gly 100 μM", "result": "24 ± 6", "unit": "%"}, {"measurement": "average percent potentiation of IGly", "setting": "[1]; 10 μM AEA, Gly 10 μM", "result": "712 ± 96", "unit": "%"}, {"measurement": "average percent potentiation of IGly", "setting": "[1]; 30 μM AEA, EC2 Gly", "result": "824 ± 278", "unit": "%"}, {"measurement": "maximal potentiation of α1 GlyRs", "setting": "[1]; AEA applied continuously for 5 min with intermittent Gly", "result": "700–800%"}, {"measurement": "direct activation of current by AEA alone", "setting": "[1]; even at high concentrations (> 30 μM), no Gly, cell type not specified", "result": "did not trigger detectable current"}, {"measurement": "time to maximal potentiation of IGly", "setting": "[2]; 1 μM AEA sustained application, α1β1 heteromeric", "result": 5, "unit": "min"}, {"measurement": "average percentage potentiation of IGly", "setting": "[2]; 1 μM AEA, 5 min sustained application, EC2 Gly, α1β1 (Fig. 1C)", "result": "85 ± 12", "unit": "%"}, {"measurement": "average percentage potentiation of IGly", "setting": "[3]", "result": "127 ± 37", "unit": "%"}, {"measurement": "AEA-induced potentiation of IGly", "setting": "[4]", "result": "580 ± 110", "unit": "%"}, {"measurement": "effect on 5-HT-activated current", "setting": "[5]; 0.1 μM AEA for 5 min, 5-HT 30 μM, wild-type", "result": "gradually developing inhibition"}, {"measurement": "time to maximal inhibition of I5-HT", "setting": "[5]; continuous exposure to 0.1 μM AEA", "result": 5, "unit": "min"}, {"measurement": "Ki", "setting": "[6]", "result": "0.061 to 0.543", "unit": "µM"}, {"measurement": "Ki", "setting": "[7]", "result": "0.279 to 1.94", "unit": "µM"}]}]}
